Assay results from PubChem BioAssay.
Some of the results follow. Values without a mark were called inactive. Calls of active or inactive are those of the source.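 How the source made its calls, unless noted: active means mean of duplicate thallium-flux fluorescence ratios in parental host cells more than 5 SD below the buffer control mean (cut at about 0.38 in these data); inactive means the rest.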

How the values were obtained:
[1] = biological target: Potassium voltage-gated channel subfamily KQT member 1 (Homo sapiens) (UniProt P51787); assay: KCNQ1 potassium channel inhibitors, confirmation, cell-based, Tl flux, duplicate (AID 588353;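 active means primary screen active, with duplicate mean exceeding buffer control mean plus 3 SD of buffer wells, cut at about 28% in these data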;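 further: 0% = buffer control ratio and 100% = XE991 inhibitor control ratio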); settings: KCNQ1 cell line, FluxOR thallium flux fluorescence, at 10 µM, active compounds read high
Method in brief: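 Assay system – KCNQ1 CHO cells · Probe or stimulus – Tl2SO4 plus K2SO4 stimulus, each 12.5 mM in 5x stock · Times – dye loading 90 min, compound 20 min, both room temperature · Signal – kinetic FluxOR thallium-sensitive dye fluorescence, 10 s baseline, 110 s post-stimulus · Measure – percent inhibition of fluorescence change ratio, scaled buffer to XE991 · Repeats – duplicate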

[2] = thallium flux effects in parental CHO cells, counter-screen for KCNQ1 inhibitor project, cell-based, Tl flux (AID 588366); settings: parental CHO-K1, FluxOR thallium flux fluorescence ratio; at 10 µM; active compounds read low; zero means no signal rise above baseline;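 further: ratio is peak minus minimum fluorescence divided by baseline fluorescence; actives read low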
Method in brief: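 System: parental CHO-K1 cells lacking KCNQ1 channel expression. Probe or stimulus: depolarizing K2SO4 plus Tl2SO4 stimulus, each 12.5 mM in 5x stock. Times: 90 min dye load, 20 min compound, room temperature. Measured by: real-time thallium-sensitive FluxOR dye fluorescence reading. Read-out: baseline-normalized fluorescence amplitude ratio, averaged over duplicates. Repeats: duplicates.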

[3] = biological target: Potassium voltage-gated channel subfamily KQT member 1 (Homo sapiens) (UniProt P51787); assay: KCNQ1 channel inhibitors, confirmation, orthogonal assay, cell-based, automated electrophysiology (AID 624120;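 active means KCNQ1 current drop exceeding 3 SD of negative control wells, seen in both duplicate runs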); settings: KCNQ1-CHO cells, automated patch clamp current; at 10 µM
Method in brief: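 Material: CHO cells expressing human KCNQ1 potassium channel; replication: duplicates; probe or stimulus: voltage stimulus of 2,000 ms steps to +40 mV, -80 mV holding; measured by: automated perforated-patch voltage clamp using amphotericin B; medium: pH 7.4 external buffer; dosing: single test compound dose of 10 µM final; read-out: steady-state current change vs pre-compound, percent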

[4] = biological target: Potassium voltage-gated channel subfamily KQT member 2 (Rattus norvegicus) (UniProt O88943); assay: KCNQ2 channel inhibition, selectivity assay for KCNQ1 inhibitor project, cell-based (AID 651746;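 active means mean percent inhibition of the KCNQ2 thallium signal more than 5 SD above the buffer-only control wells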;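 on inhibition: 0% = buffer control wells and 100% = XE-991 inhibitor control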); settings: KCNQ2 cells, FluxOR thallium flux fluorescence, at 10 µM; active compounds read high
[5] = biological target: Potassium voltage-gated channel subfamily E member 1 (Homo sapiens) + Potassium voltage-gated channel subfamily KQT member 1 (Homo sapiens) (UniProt P15382+P51787); assay: KCNQ1/KCNE1 channel inhibition, selectivity assay for KCNQ1 inhibitor project, CHO-K1 cells, thallium flux, FluxOR (AID 652147;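 active means mean percent inhibition of duplicate wells above the buffer-only control mean plus 3 SD of those controls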;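 on inhibition: 0% = buffer only wells and 100% = XE-991 inhibitor control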); settings: FluxOR thallium flux fluorescence, at 10 µM; active compounds read high
Method in brief: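 Test system: cells expressing KCNQ1/KCNE1 channels; Probe or stimulus: Tl2SO4 plus K2SO4 stimulus, each 12.5 mM in 5x stock; Times: 20 min compound pre-incubation at room temperature; Technique: kinetic FluxOR thallium-sensitive fluorescence, 1 Hz sampling, 150 s post-stimulus.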

Sequence of Potassium voltage-gated channel subfamily KQT member 1 (Homo sapiens) (P51787 whole entry, looked up): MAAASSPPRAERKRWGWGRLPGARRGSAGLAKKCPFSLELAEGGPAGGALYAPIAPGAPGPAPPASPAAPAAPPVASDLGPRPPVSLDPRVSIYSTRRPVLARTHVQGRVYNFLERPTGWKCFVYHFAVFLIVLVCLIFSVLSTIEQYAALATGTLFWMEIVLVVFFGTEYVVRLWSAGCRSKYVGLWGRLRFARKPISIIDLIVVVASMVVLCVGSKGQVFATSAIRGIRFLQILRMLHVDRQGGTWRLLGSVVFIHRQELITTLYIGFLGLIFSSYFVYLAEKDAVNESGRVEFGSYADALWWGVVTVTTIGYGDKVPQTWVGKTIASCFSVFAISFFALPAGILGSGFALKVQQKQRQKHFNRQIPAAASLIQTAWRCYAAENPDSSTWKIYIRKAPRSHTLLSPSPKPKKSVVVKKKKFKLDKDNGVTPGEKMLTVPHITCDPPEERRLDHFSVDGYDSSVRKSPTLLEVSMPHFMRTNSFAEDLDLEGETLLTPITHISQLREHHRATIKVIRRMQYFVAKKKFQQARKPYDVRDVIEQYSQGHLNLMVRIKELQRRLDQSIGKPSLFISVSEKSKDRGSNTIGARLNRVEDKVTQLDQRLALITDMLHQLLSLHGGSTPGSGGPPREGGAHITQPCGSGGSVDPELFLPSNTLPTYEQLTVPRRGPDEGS
Sequence of Potassium voltage-gated channel subfamily E member 1 (Homo sapiens) + Potassium voltage-gated channel subfamily KQT member 1 (Homo sapiens) (P51787 whole entry, looked up): as the sequence (P51787 whole entry, looked up) above
Sequence of Potassium voltage-gated channel subfamily KQT member 2 (Rattus norvegicus) (O88943 whole entry, looked up): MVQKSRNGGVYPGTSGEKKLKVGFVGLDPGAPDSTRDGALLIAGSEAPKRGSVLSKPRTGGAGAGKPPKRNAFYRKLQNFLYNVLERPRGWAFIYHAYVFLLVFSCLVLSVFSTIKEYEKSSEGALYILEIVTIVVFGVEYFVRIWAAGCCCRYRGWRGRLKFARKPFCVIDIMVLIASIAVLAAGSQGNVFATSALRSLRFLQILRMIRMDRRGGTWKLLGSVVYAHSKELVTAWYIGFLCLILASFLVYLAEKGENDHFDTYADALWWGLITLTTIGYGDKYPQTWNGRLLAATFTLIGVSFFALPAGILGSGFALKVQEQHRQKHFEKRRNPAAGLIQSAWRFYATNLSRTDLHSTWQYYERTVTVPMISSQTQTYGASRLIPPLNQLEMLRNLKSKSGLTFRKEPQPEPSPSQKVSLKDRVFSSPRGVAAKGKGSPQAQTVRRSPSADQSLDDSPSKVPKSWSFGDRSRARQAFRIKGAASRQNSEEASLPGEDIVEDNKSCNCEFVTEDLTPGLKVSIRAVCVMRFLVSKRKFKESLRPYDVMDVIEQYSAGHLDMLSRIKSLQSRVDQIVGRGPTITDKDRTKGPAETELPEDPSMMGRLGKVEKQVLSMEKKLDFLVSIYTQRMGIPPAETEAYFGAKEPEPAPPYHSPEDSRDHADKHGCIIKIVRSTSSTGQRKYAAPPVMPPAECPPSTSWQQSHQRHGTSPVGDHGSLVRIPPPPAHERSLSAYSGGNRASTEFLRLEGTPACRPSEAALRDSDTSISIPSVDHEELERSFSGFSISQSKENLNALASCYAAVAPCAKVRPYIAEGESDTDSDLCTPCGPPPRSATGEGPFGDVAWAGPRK

SMILES	inhibition [1]	fluorescence ratio (Tl flux) [2]	outcome [3]	inhibition [4]	inhibition [5]	outcome [4]	outcome [5]
CCOC(=O)N1CCN(C(=O)C2CCN(c3ncnc4c3sc3cccc(F)c34)CC2)CC1	109% (active)	0.427	active	105% (active)	90% (active)		
COC(=O)c1cc(NC(=O)c2cc(C(C)(C)C)nn2Cc2cccc(C)c2)ccc1N1CCOCC1	77% (active)	0.333 (active)		80.3% (active)	154% (active)		
Cc1ccc(N2CCN(S(=O)(=O)c3ccc(F)cc3)CC2)c(C)c1	79% (active)	0.406		94% (active)	69.5% (active)		
O=C(CNCCC1=CCCCC1)Nc1ccccc1N1CCCCCC1	144% (active)	0.402	inactive	114% (active)	175% (active)		
CCc1noc(C)c1C(=O)Oc1ccc(N(C)S(=O)(=O)c2ccc(C)c(C)c2)cc1	108% (active)	0.408	inactive	95.3% (active)	83.5% (active)		
Cc1ccc(-c2noc(CC(c3ccccc3)c3ccccc3)n2)cc1	65.5% (active)	0.45		77% (active)	116% (active)		
CCn1c(C)c(C)c2cc(C(=O)N3CCN(c4cccc(C)c4C)CC3)ccc21	106% (active)	0.475	inactive	66.3% (active)	180% (active)		
CC1CCCN(C(C(=O)Nc2ccc(C(C)C)cc2)c2ccc3c(c2)OCO3)C1 (stereo unspecified)	132% (active)	0.429	inactive	99.7% (active)	164% (active)		
c1ccc2c(c1)C(=NC1CCCCC1)NC2=NC1CCCCC1	48% (active)	0.526				inactive	inactive
CCOC(=O)c1c(NC(=O)C(C)Sc2c[nH]c3ccccc23)sc2c1CCC2 (stereo unspecified)	124% (active)	0.415		105% (active)	155% (active)		
CCOC(=O)c1cnc(SC)nc1Sc1ccc(Cl)cc1Cl	97.5% (active)	0.406	inactive	93% (active)	111% (active)		
CC(=O)N1CCCc2cc(S(=O)(=O)N3CCCC(C(=O)N4CCN(c5cccc(Cl)c5)CC4)C3)ccc21 (stereo unspecified)	126% (active)	0.436		134% (active)	140% (active)		
CCOC(=O)c1ccc(NC(=O)Cn2cnc3cc(C)c(C)cc32)cc1	60% (active)	0.481			55% (active)	inactive	
Cc1nc(N2CCN(c3ccccn3)CC2)c2c(C)c(C(=O)Nc3ccc(F)cc3)sc2n1	146% (active)	0.324 (active)		141% (active)			
Clc1cccc(-c2nc(NCC3CCCO3)c3ccccc3n2)c1 (stereo unspecified)	116% (active)	0.394	inactive	118% (active)	154% (active)		
Cc1cc2nc3c(=O)n(Cc4ccccc4)c(=O)[nH]c3nc2cc1N	93% (active)	0.332 (active)			110% (active)	inactive	
Cc1cc(Br)ccc1NC(=O)c1cnc(N2CCN(c3ccccn3)CC2)c2ccccc12	89% (active)	0.444	inactive	94.7% (active)	124% (active)		
Cc1cccc(Nc2ccccc2C(=O)NCc2ccco2)c1C	134% (active)	0.394	inactive	101% (active)	198% (active)		
O=C(NCC(F)(F)F)Nc1nnc(C(F)(F)F)s1	26% (active)	0.557				inactive	inactive
S=C(NCCCc1ccccc1)Nc1ccc(Br)cc1	150% (active)	0.591	inactive		76.5% (active)	inactive	
Cn1nccc1C(=O)NC1CCCc2c1cnn2-c1ccc(F)cc1F (stereo unspecified)	90% (active)	0.47	inactive	60.3% (active)			inactive
COc1cc(NC(=O)c2ccccc2NS(=O)(=O)c2ccc(Cl)s2)cc(OC)c1	102% (active)	0.419				inactive	inactive

SMILES	inhibition [1]	fluorescence ratio (Tl flux) [2]	outcome [3]	inhibition [4]	inhibition [5]	outcome [4]	outcome [5]
Cc1cc(C)cc(NC(=O)NC2CCCCCCC2)c1	146% (active)	0.465	active		164% (active)	inactive	
C=CCOC(=O)C1=C(C)NC(SCC(=O)OCC)=C(C#N)C1c1ccc(C)cc1 (stereo unspecified)	124% (active)	0.425	active	115% (active)	160% (active)		
Cc1nc2ccccc2cc1OCc1ccc(F)cc1	126% (active)	0.438	inactive	99% (active)	88.5% (active)		
O=C(Nc1ccc(Cl)cc1)Nc1ccc(Oc2cccnc2)nc1	56% (active)	0.487					inactive
CCNC(=O)c1ccc(OCC(=O)Nc2ccc(F)cc2)c(OC)c1	0% [the number is a placeholder, only the call stands]	0.446			51% (active)	inactive	
FC(F)Oc1ccc(NC(=S)NCc2ccco2)cc1Cl	56.5% (active)	0.494			38% (active)	inactive	
Cc1cccc(-c2nc3ccc(C(=O)NCCN4CCN(C)CC4)cc3nc2-c2cccc(C)c2)c1	63% (active)	0.34 (active)		107% (active)	118% (active)		
Cc1nnc(SC(C(=O)Nc2cc(Cl)cc(Cl)c2)c2ccccc2)[nH]c1=O (stereo unspecified)	43% (active)	0.471					inactive
CSc1nccc(NC(=O)c2ccc(C(C)(C)C)cc2)n1	153% (active)	0.366 (active)		105% (active)	144% (active)		
Cc1ccccc1C(=O)OC1OC(=O)C(Cl)=C1Nc1ccccc1 (stereo unspecified)	79% (active)	0.434			65% (active)		
Cc1c(C(=O)OC(C)C)sc(NC(=O)c2cccnc2)c1C#N	74% (active)	0.489		78% (active)	48.5% (active)		
Cc1ccccc1OCC(=O)Nc1ccc(N2CCN(C(=O)C(C)C)CC2)c(Cl)c1	57.5% (active)	0.503			51% (active)		
Cn1nc(-c2ccc(Cl)cc2)c2cc(C(=O)NCc3ccco3)sc21	70.5% (active)	0.454		103% (active)			inactive
S=C(Nc1cccc(Cl)c1)Nc1ccc2c(c1)OCCO2	81% (active)	0.444			47% (active)	inactive	
Cc1ccc(S(=O)(=O)Nc2ccc3ncccc3c2)cc1	76.5% (active)	0.499				inactive	inactive
Cc1nc(Nc2ccc3c(c2)OCCO3)c2nnn(Cc3ccccc3Cl)c2n1	83% (active)	0.413		96% (active)	102% (active)		
O=C(Nc1ccc2ccccc2c1)Nc1ccc2snnc2c1	41.5% (active)	0.539				inactive	inactive
CC(C)OC(=O)C(C#N)c1nc2ccccc2nc1N1CCN(Cc2ccccc2)CC1 (stereo unspecified)	148% (active)	0.382		100% (active)			inactive
CC1CCC2(CC1)NC(=O)N(CC(=O)c1cccn1C)C2=O (stereo unspecified)	31% (active)	0.503				inactive	inactive
CCC(=C/c1sc2ccc3ccccc3c2[n+]1C)/C=C1\Sc2ccc3ccccc3c2N1C	57.5% (active)	0.508		59% (active)	64% (active)		
CCOc1ccc(CN2CCN(Cc3c[nH]c4ccccc34)CC2)cc1	0% [the number is a placeholder, only the call stands]	0.441			40% (active)	inactive	
Cc1cc(C)cc(N(CC(=O)N2CC=C(c3ccccc3)CC2)S(=O)(=O)c2c(C)noc2C)c1	78% (active)	0.363 (active)		111% (active)	84% (active)		

SMILES	inhibition [1]	fluorescence ratio (Tl flux) [2]	outcome [3]	inhibition [4]	inhibition [5]	outcome [4]	outcome [5]
Cc1nn(C)cc1N1C(=O)c2cccc3c(N)ccc(c23)C1=O		0.006 (active)				inactive	inactive
Cc1cccc(NC(=S)Nc2ccc(Cl)c(Cl)c2)c1	49% (active)	0.565				inactive	inactive
COc1cccc(-c2cnc(OC(C)(C)C)nc2OC(C)(C)C)c1	75% (active)	0.462		61% (active)	94.5% (active)		
Oc1ccc2ccc3cccc[n+]3c2c1		0.012 (active)				inactive	inactive
Cc1cccc(-n2cc(CN3CCN(C(=O)c4ncn[nH]4)CC3)c(-c3cccc(F)c3)n2)c1	45.5% (active)	0.435				inactive	inactive
O=C1CCCN1CCCNC(=S)Nc1ccc(F)c(Cl)c1	51% (active)	0.445		72.7% (active)	58.5% (active)		
Cc1oc2c(F)c(F)c(F)c(F)c2c1S(=O)(=O)Nc1cccc(C(F)(F)F)c1	0% [the number is a placeholder, only the call stands]	0.531				inactive	inactive
CS(=O)(=O)N(CC(=O)Nc1ccc(Cl)c(Cl)c1)C1CCCCC1	56.5% (active)	0.476		63.3% (active)			inactive
COC(=O)c1ccc(NC(=O)Nc2ccc(C)cc2)cc1	62.5% (active)	0.504				inactive	inactive
O=C(NC(=S)Nc1ccccc1C(=O)O)c1ccc(-c2ccc(Br)cc2)o1	56% (active)	0.46			78% (active)	inactive	
COc1ccc(Nc2ncnc3sc(-c4ccccc4)cc23)c(OC)c1	82.5% (active)	0.403		112% (active)	146% (active)		
O=C1CCc2cc(S(=O)(=O)N3CCC(C(=O)NCc4ccccc4Cl)CC3)ccc2N1	0% [the number is a placeholder, only the call stands]	0.447				inactive	inactive
CC(C(=O)NCC1CCCCC1)N(C)Cc1cccc(Cl)c1 (stereo unspecified)	62% (active)	0.435		76% (active)	84% (active)		
COc1ccc(-c2cc(C(F)(F)F)nc(S(C)(=O)=O)n2)cc1OC	27% (active)	0.445			77.5% (active)	inactive	
COc1ccc(C(=O)NC2CCCc3c2cnn3-c2cccc(C)c2C)c(OC)n1 (stereo unspecified)	132% (active)	0.296 (active)		127% (active)	184% (active)		
CCc1cc(C(c2ccccc2OC)N2CCOCC2)c(NC(=O)c2ccccc2)s1 (stereo unspecified)	102% (active)	0.335 (active)			132% (active)		
Fc1ccc2[nH]c3c(N4CCSCC4)ncnc3c2c1	162% (active)	0.362 (active)				inactive	inactive
CN(c1cccc(NC(=O)Nc2ccc(Cl)cc2)c1)S(C)(=O)=O	59.5% (active)	0.545			42.5% (active)	inactive	
N#Cc1c(/N=C/N2CCCC2)oc(-c2ccccc2)c1-c1ccccc1	70% (active)	0.445		74.3% (active)	79% (active)		
O=C(Nc1nnc(S(=O)(=O)N2CCCCCC2)s1)c1cccc(Br)c1	57% (active)	0.485				inactive	inactive
Cc1cccc(CSc2ccc(-c3cccs3)nn2)c1	78% (active)	0.42		114% (active)	112% (active)		
